Measurements published in ChEMBL document CHEMBL2375313, “Synthesis, in vitro antitumor evaluation and DNA-binding study of novel tetrahydroquinolines and some derived tricyclic and tetracyclic ring systems” (Eur J Med Chem, 2013).

Assays:
Type in all cases: functional
HL-60(TB) = test: Cytotoxicity against human HL-60(TB) cells assessed as growth inhibition at 10 uM after 48 hrs by sulphorhodamine B assay; details: HL-60, 48 h, read-out: GI
Outline: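 NCI-60 one-dose primary screen run to the Drug Evaluation Branch protocol. Cells are exposed to a single 10 µM concentration for 48 h continuously, and growth is read by SRB protein assay. Data are reported as percent growth of treated cells, expressed as % growth inhibition.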

RXF 393 = test: Cytotoxicity against human RXF393 cells assessed as growth inhibition at 10 uM after 48 hrs by sulphorhodamine B assay; details: RXF 393, 48 h, read-out: GI
Outline: (§1)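 NCI-60 one-dose screen per the NCI Drug Evaluation Branch protocol. Cells given a single 10 µM concentration with 48 h continuous exposure. Growth estimated by sulphorhodamine B protein assay. Result expressed as percentage growth inhibition relative to untreated growth.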

SK-MEL-2 = test: Cytotoxicity against human SK-MEL-2 cells assessed as growth inhibition at 10 uM after 48 hrs by sulphorhodamine B assay; details: SK-MEL-2, 48 h, read-out: GI; outline: as §1
MDA-MB-435 = test: Cytotoxicity against human MDA-MB-435 cells assessed as growth inhibition at 10 uM after 48 hrs by sulphorhodamine B assay; details: MDA-MB-435, 48 h, read-out: GI; outline: as §1
Hs-578T = test: Cytotoxicity against human Hs578T cells assessed as growth inhibition at 10 uM after 48 hrs by sulphorhodamine B assay; details: read-out: GI; outline: as §1
NCI-H23 = test: Cytotoxicity against human NCI-H23 cells assessed as growth inhibition at 10 uM after 48 hrs by sulphorhodamine B assay; details: NCI-H23, 48 h, read-out: GI; outline: as §1
MOLT-4 = test: Cytotoxicity against human MOLT4 cells assessed as growth inhibition at 10 uM after 48 hrs by sulphorhodamine B assay; details: MOLT-4, 48 h, read-out: GI; outline: as §1
HOP-92 = test: Cytotoxicity against human HOP92 cells assessed as growth inhibition at 10 uM after 48 hrs by sulphorhodamine B assay; details: HOP-92, 48 h, read-out: GI; outline: as §1
SNB-19 = test: Cytotoxicity against human SNB19 cells assessed as growth inhibition at 10 uM after 48 hrs by sulphorhodamine B assay; details: SNB-19, 48 h, read-out: GI; outline: as §1
SR = test: Cytotoxicity against human SR cells assessed as growth inhibition at 10 uM after 48 hrs by sulphorhodamine B assay; details: read-out: GI; outline: as §1
HCT-116 = test: Cytotoxicity against human HCT116 cells assessed as growth inhibition at 10 uM after 48 hrs by sulphorhodamine B assay; details: HCT-116, 48 h, read-out: GI; outline: as §1
HT-29 = test: Cytotoxicity against human HT-29 cells assessed as growth inhibition at 10 uM after 48 hrs by sulphorhodamine B assay; details: HT-29, 48 h, read-out: GI; outline: as §1
MDA-MB-468 = test: Cytotoxicity against human MDA-MB-468 cells assessed as growth inhibition at 10 uM after 48 hrs by sulphorhodamine B assay; details: MDA-MB-468, 48 h, read-out: GI; outline: as §1
LOX IMVI = test: Cytotoxicity against human LOXIMVI cells assessed as growth inhibition at 10 uM after 48 hrs by sulphorhodamine B assay; details: read-out: GI; outline: as §1
RPMI-8226 = test: Cytotoxicity against human RPMI8226 cells assessed as growth inhibition at 10 uM after 48 hrs by sulphorhodamine B assay; details: RPMI-8226, 48 h, read-out: GI; outline: as §1
U-251 = test: Cytotoxicity against human U251 cells assessed as growth inhibition at 10 uM after 48 hrs by sulphorhodamine B assay; details: U-251, 48 h, read-out: GI; outline: as §1
CCRF-CEM = test: Cytotoxicity against human CCRF-CEM cells assessed as growth inhibition at 10 uM after 48 hrs by sulphorhodamine B assay; details: read-out: GI; outline: as §1
SF-295 = test: Cytotoxicity against human SF295 cells assessed as growth inhibition at 10 uM after 48 hrs by sulphorhodamine B assay; details: SF-295, 48 h, read-out: GI; outline: as §1
SK-MEL-5 = test: Cytotoxicity against human SK-MEL-5 cells assessed as growth inhibition at 10 uM after 48 hrs by sulphorhodamine B assay; details: SK-MEL-5, 48 h, read-out: GI; outline: as §1
UO-31 = test: Cytotoxicity against human UO31 cells assessed as growth inhibition at 10 uM after 48 hrs by sulphorhodamine B assay; details: UO-31, 48 h, read-out: GI; outline: as §1
SNB-75 = test: Cytotoxicity against human SNB75 cells assessed as growth inhibition at 10 uM after 48 hrs by sulphorhodamine B assay; details: SNB-75, 48 h, read-out: GI; outline: as §1
[1] = Cytotoxicity against human EKVX cells assessed as growth inhibition at 10 uM after 48 hrs by sulphorhodamine B assay; details: read-out: GI; outline: as §1
A498 = test: Cytotoxicity against human A498 cells assessed as growth inhibition at 10 uM after 48 hrs by sulphorhodamine B assay; details: A498, 48 h, read-out: GI; outline: as §1
OVCAR-5 = test: Cytotoxicity against human OVCAR5 cells assessed as growth inhibition at 10 uM after 48 hrs by sulphorhodamine B assay; details: OVCAR-5, 48 h, read-out: GI; outline: as §1
HCT-15 = test: Cytotoxicity against human HCT15 cells assessed as growth inhibition at 10 uM after 48 hrs by sulphorhodamine B assay; details: HCT-15, 48 h, read-out: GI; outline: as §1
M14 = test: Cytotoxicity against human M14 cells assessed as growth inhibition at 10 uM after 48 hrs by sulphorhodamine B assay; details: M14, 48 h, read-out: GI; outline: as §1
OVCAR-4 = test: Cytotoxicity against human OVCAR4 cells assessed as growth inhibition at 10 uM after 48 hrs by sulphorhodamine B assay; details: OVCAR-4, 48 h, read-out: GI; outline: as §1
CAKI-1 = test: Cytotoxicity against human Caki1 cells assessed as growth inhibition at 10 uM after 48 hrs by sulphorhodamine B assay; details: CAKI-1, 48 h, read-out: GI; outline: as §1
MCF7 = test: Cytotoxicity against human MCF7 cells assessed as growth inhibition at 10 uM after 48 hrs by sulphorhodamine B assay; details: MCF7, 48 h, read-out: GI; outline: as §1
UACC-62 = test: Cytotoxicity against human UACC62 cells assessed as growth inhibition at 10 uM after 48 hrs by sulphorhodamine B assay; details: UACC-62, 48 h, read-out: GI; outline: as §1
NCI-H522 = test: Cytotoxicity against human NCI-H522 cells assessed as growth inhibition at 10 uM after 48 hrs by sulphorhodamine B assay; details: NCI-H522, 48 h, read-out: GI; outline: as §1
DU-145 = test: Cytotoxicity against human DU145 cells assessed as growth inhibition at 10 uM after 48 hrs by sulphorhodamine B assay; details: DU-145, 48 h, read-out: GI; outline: as §1
PC-3 = test: Cytotoxicity against human PC3 cells assessed as growth inhibition at 10 uM after 48 hrs by sulphorhodamine B assay; details: PC-3, 48 h, read-out: GI; outline: as §1
IGROV-1 = test: Cytotoxicity against human IGROV1 cells assessed as growth inhibition at 10 uM after 48 hrs by sulphorhodamine B assay; details: IGROV-1, 48 h, read-out: GI; outline: as §1
ACHN = test: Cytotoxicity against human ACHN cells assessed as growth inhibition at 10 uM after 48 hrs by sulphorhodamine B assay; details: read-out: GI; outline: as §1
K562 = test: Cytotoxicity against human K562 cells assessed as growth inhibition at 10 uM after 48 hrs by sulphorhodamine B assay; details: K562, 48 h, read-out: GI; outline: as §1
SF-268 = test: Cytotoxicity against human SF268 cells assessed as growth inhibition at 10 uM after 48 hrs by sulphorhodamine B assay; details: SF-268, 48 h, read-out: GI; outline: as §1
A549 = test: Cytotoxicity against human A549 cells assessed as growth inhibition at 10 uM after 48 hrs by sulphorhodamine B assay; details: A549, 48 h, read-out: GI; outline: as §1
NCI/ADR-RES = test: Cytotoxicity against human NCI/ADR-RES cells assessed as growth inhibition at 10 uM after 48 hrs by sulphorhodamine B assay; details: read-out: GI; outline: as §1
SK-OV-3 = test: Cytotoxicity against human SKOV3 cells assessed as growth inhibition at 10 uM after 48 hrs by sulphorhodamine B assay; details: SK-OV-3, 48 h, read-out: GI; outline: as §1
T47D = test: Cytotoxicity against human T47D cells assessed as growth inhibition at 10 uM after 48 hrs by sulphorhodamine B assay; details: read-out: GI; outline: as §1

For `CCSc1nc(N)c2c(-c3ccc(OC)cc3)c3c(nc2n1)C(C)CCC3` (stereo unspecified), which inhibition of growth at 10 µM (HL-60(TB)) is on record?
The inhibition of growth at 10 µM was 34.5%.

What about the inhibition of growth at 10 µM (RXF 393) of the same compound?
Its inhibition of growth at 10 µM is 25.9%.

What about the inhibition of growth at 10 µM (SK-MEL-2) of the same compound?
Its inhibition of growth at 10 µM is less than 10%.

What about the inhibition of growth at 10 µM (MDA-MB-435) of the same compound?
The inhibition of growth at 10 µM was less than 10%.

What about the inhibition of growth at 10 µM (Hs-578T) of the same compound?
Its inhibition of growth at 10 µM is 36.2%.

What about the inhibition of growth at 10 µM (NCI-H23) of the same compound?
The inhibition of growth at 10 µM was less than 10%.

And the inhibition of growth at 10 µM (MOLT-4)?
The inhibition of growth at 10 µM was 29%.

What about the inhibition of growth at 10 µM (HOP-92) of the same compound?
Its inhibition of growth at 10 µM is 26.8%.

And the inhibition of growth at 10 µM (SNB-19)?
The inhibition of growth at 10 µM was 12.5%.

What about the inhibition of growth at 10 µM (SR) of the same compound?
Its inhibition of growth at 10 µM is less than 10%.

And the inhibition of growth at 10 µM (HCT-116)?
Its inhibition of growth at 10 µM is 20%.

What about the inhibition of growth at 10 µM (HT-29) of the same compound?
The inhibition of growth at 10 µM was 23.3%.

And the inhibition of growth at 10 µM (MDA-MB-468)?
The inhibition of growth at 10 µM was 13.8%.

What about the inhibition of growth at 10 µM (LOX IMVI) of the same compound?
Its inhibition of growth at 10 µM is 10.6%.

What about the inhibition of growth at 10 µM (RPMI-8226) of the same compound?
Its inhibition of growth at 10 µM is 25.5%.

What about the inhibition of growth at 10 µM (U-251) of the same compound?
The inhibition of growth at 10 µM was 16%.

And the inhibition of growth at 10 µM (CCRF-CEM)?
Its inhibition of growth at 10 µM is 26.4%.

What about the inhibition of growth at 10 µM (SF-295) of the same compound?
Its inhibition of growth at 10 µM is less than 10%.

And the inhibition of growth at 10 µM (SK-MEL-5)?
Its inhibition of growth at 10 µM is 11.4%.

What about the inhibition of growth at 10 µM (UO-31) of the same compound?
The inhibition of growth at 10 µM was 10.5%.

What about the inhibition of growth at 10 µM (SNB-75) of the same compound?
The inhibition of growth at 10 µM was less than 10%.

What about the inhibition of growth at 10 µM [1] of the same compound?
Its inhibition of growth at 10 µM is less than 10%.

What about the inhibition of growth at 10 µM (A498) of the same compound?
Its inhibition of growth at 10 µM is less than 10%.

What about the inhibition of growth at 10 µM (OVCAR-5) of the same compound?
Its inhibition of growth at 10 µM is less than 10%.

What about the inhibition of growth at 10 µM (HCT-15) of the same compound?
The inhibition of growth at 10 µM was 23.8%.

What about the inhibition of growth at 10 µM (M14) of the same compound?
The inhibition of growth at 10 µM was less than 10%.

What about the inhibition of growth at 10 µM (OVCAR-4) of the same compound?
The inhibition of growth at 10 µM was 26.8%.

What about the inhibition of growth at 10 µM (CAKI-1) of the same compound?
The inhibition of growth at 10 µM was less than 10%.

And the inhibition of growth at 10 µM (MCF7)?
The inhibition of growth at 10 µM was less than 10%.

What about the inhibition of growth at 10 µM (UACC-62) of the same compound?
Its inhibition of growth at 10 µM is 25%.

What about the inhibition of growth at 10 µM (NCI-H522) of the same compound?
The inhibition of growth at 10 µM was 13.2%.

And the inhibition of growth at 10 µM (DU-145)?
The inhibition of growth at 10 µM was 24.5%.

And the inhibition of growth at 10 µM (PC-3)?
Its inhibition of growth at 10 µM is 31.4%.

And the inhibition of growth at 10 µM (IGROV-1)?
The inhibition of growth at 10 µM was less than 10%.

What about the inhibition of growth at 10 µM (ACHN) of the same compound?
Its inhibition of growth at 10 µM is 30.8%.

And the inhibition of growth at 10 µM (K562)?
The inhibition of growth at 10 µM was 32.5%.

What about the inhibition of growth at 10 µM (SF-268) of the same compound?
Its inhibition of growth at 10 µM is less than 10%.

And the inhibition of growth at 10 µM (A549)?
The inhibition of growth at 10 µM was 16%.

What about the inhibition of growth at 10 µM (NCI/ADR-RES) of the same compound?
The inhibition of growth at 10 µM was less than 10%.

What about the inhibition of growth at 10 µM (SK-OV-3) of the same compound?
Its inhibition of growth at 10 µM is less than 10%.

What about the inhibition of growth at 10 µM (T47D) of the same compound?
The inhibition of growth at 10 µM was 41%.
